Assay results: the M2OR odorant receptor database

Biological target: T1, OR51B5 (Homo sapiens) (UniProt Q9H339)
T1 sequence (whole entry): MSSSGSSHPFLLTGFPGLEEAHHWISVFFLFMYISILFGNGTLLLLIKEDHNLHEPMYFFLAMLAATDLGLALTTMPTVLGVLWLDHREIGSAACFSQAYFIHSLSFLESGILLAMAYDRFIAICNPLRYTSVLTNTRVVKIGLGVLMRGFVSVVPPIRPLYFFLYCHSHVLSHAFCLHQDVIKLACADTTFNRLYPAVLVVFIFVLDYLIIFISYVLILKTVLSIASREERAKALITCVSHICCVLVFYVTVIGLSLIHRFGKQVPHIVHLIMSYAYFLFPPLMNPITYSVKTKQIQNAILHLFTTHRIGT
Details: stereoisomer not certain
Method in brief: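 Each receptor–molecule pair is labelled responsive or non-responsive (inactive) according to whether the original authors judged the measured signal statistically different from baseline. The data were taken from the main text and supplementary material of published papers and checked for typos and inconsistencies. Assay methods differed by source, with transient luciferase assays in mammalian cell lines being common.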
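Also: active if original authors judged signal statistically different from baseline.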

Odorant receptor agonist call, inactive:
CCCCCCCCO, CCCCCCCCCCCCCCCC(=O)OCC, CCCCCCCCCCCCCCCCCC(=O)[O-].[H+], CCCCCCCCCCCCCCCCCC(=O)OCC, CC(C=O)Cc1ccc(C(C)(C)C)cc1 (centres undefined), CCCCCCCCCCCCCC(=O)OC, CCCCCCCC(=O)[O-].[H+], C=C(C)C1CC=C(C)CC1 (centres undefined), CCCCCCCC(=O)OC, CCCCCCCCCCCCCCCCCC(=O)OC, CCCCCCCC(=O)OCC, CCCCCCC(=O)[O-].[H+], CCCC(=O)CC, Cc1ccc(C(C)C)cc1, CCCCC(=O)C(C)=O, CCC(O)CC, CCCCCCCCCCCCCC(=O)O, CC(=O)O, CC(O)C(=O)[O-].[H+] (centres undefined), Cc1cccc(C)c1C, Cc1cnc(C)cn1, C=C1CCC2CC1C2(C)C (centres undefined), CCCCCCCCCCCC(=O)OC, CCCCCCCCCCCCO, CCCCCCCCCCCCCCCC(=O)[O-].[H+], CCCCCCCCCCCCCCC(=O)O, CCCCCCCCCCCCCC(=O)OCC, O=c1ccc2ccccc2o1, CCCCCCCCCCCCCCCC(=O)OC
